According to ChEMBL document CHEMBL1909618, “Non-steroidal dissociated glucocorticoid agonists: indoles as A-ring mimetics and function-regulating pharmacophores” (Bioorg Med Chem Lett, 2011):
Calls of active or inactive are those of the source. No cut-off for these calls is given here.

How the values were obtained:
[1] = target: T1, Progesterone receptor (Homo sapiens, UniProt P06401); test: Displacement of tetramethylrhodamine-labeled RU-486 from human recombinant progesterone receptor expressed in baculovirus infected insect cells by fluorescence polarization assay
T1 sequence (P06401 whole entry): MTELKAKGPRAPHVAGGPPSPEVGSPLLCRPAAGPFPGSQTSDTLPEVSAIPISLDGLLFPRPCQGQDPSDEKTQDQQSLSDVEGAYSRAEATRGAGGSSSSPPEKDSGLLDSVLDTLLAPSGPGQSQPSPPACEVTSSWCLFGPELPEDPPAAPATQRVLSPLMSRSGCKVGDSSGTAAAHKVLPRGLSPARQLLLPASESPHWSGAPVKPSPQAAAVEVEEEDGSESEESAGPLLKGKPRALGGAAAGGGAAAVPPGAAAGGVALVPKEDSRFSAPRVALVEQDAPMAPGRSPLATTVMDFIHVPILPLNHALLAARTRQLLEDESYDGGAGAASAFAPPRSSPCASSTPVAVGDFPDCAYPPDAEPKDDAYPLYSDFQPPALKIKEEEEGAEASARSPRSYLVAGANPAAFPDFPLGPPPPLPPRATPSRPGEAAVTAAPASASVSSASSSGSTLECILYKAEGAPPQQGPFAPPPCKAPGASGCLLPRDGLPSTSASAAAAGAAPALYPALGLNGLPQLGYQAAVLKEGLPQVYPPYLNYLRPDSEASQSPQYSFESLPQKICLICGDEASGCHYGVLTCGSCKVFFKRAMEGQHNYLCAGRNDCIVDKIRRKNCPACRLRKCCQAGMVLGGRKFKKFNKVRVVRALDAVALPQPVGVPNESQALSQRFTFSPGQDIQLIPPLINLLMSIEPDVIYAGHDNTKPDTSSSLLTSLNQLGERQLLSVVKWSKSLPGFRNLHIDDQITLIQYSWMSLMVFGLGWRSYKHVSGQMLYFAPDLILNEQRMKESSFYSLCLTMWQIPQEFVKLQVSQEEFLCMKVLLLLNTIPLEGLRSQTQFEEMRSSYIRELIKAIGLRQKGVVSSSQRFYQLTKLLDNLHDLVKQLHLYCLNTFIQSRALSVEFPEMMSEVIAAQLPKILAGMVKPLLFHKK
How it was run: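 Fluorescence polarization competition assays with recombinant human receptors in lysates of baculovirus-infected insect cells. Reactions contained 1% DMSO and ran 1 h at room temperature.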

[2] = target: T2, Androgen receptor (Homo sapiens) (UniProt P10275); test: Displacement of [3H]-testosterone from human recombinant androgen receptor expressed in baculovirus infected insect cells at 1100 nM
T2 sequence (whole entry): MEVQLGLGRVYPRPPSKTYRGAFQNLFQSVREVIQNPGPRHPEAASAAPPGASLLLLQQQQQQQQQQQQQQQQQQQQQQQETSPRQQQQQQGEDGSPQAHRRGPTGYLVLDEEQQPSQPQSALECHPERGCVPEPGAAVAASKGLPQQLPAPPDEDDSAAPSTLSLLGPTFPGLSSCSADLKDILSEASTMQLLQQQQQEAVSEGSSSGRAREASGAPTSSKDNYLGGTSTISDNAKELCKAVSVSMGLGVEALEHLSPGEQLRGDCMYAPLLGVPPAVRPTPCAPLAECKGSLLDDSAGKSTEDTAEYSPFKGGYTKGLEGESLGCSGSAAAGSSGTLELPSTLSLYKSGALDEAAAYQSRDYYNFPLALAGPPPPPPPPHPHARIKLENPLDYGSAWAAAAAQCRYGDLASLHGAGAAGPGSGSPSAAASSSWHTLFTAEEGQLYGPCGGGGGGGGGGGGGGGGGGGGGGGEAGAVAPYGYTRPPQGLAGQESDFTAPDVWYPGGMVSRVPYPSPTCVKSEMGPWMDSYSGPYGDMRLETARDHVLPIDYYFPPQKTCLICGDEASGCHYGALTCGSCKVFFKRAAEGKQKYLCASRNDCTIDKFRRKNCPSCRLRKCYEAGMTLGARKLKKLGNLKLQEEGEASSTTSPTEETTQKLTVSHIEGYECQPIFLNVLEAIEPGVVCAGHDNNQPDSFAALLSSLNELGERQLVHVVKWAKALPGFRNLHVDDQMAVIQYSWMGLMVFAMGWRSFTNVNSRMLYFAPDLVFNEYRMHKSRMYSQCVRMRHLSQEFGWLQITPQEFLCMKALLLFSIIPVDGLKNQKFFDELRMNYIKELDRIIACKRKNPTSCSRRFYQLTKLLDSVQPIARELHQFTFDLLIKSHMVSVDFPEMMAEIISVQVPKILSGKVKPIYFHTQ
How it was run: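 Competition of test compound at a single concentration against 10 nM ³H-testosterone for binding to recombinant human AR in lysates of baculovirus-infected cells. Dihydrotestosterone at 2 µM served as the positive control. Results are expressed as % of control.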

[3] = target: T3, Glucocorticoid receptor (Homo sapiens) (UniProt P04150); test: Transactivation activity of glucocorticoid receptor in HFF assessed as induction of aromatase activity by measuring beta-estradiol activity after 18 to 24 hrs by ELISA relative to Dexamethasone
T3 sequence (whole entry): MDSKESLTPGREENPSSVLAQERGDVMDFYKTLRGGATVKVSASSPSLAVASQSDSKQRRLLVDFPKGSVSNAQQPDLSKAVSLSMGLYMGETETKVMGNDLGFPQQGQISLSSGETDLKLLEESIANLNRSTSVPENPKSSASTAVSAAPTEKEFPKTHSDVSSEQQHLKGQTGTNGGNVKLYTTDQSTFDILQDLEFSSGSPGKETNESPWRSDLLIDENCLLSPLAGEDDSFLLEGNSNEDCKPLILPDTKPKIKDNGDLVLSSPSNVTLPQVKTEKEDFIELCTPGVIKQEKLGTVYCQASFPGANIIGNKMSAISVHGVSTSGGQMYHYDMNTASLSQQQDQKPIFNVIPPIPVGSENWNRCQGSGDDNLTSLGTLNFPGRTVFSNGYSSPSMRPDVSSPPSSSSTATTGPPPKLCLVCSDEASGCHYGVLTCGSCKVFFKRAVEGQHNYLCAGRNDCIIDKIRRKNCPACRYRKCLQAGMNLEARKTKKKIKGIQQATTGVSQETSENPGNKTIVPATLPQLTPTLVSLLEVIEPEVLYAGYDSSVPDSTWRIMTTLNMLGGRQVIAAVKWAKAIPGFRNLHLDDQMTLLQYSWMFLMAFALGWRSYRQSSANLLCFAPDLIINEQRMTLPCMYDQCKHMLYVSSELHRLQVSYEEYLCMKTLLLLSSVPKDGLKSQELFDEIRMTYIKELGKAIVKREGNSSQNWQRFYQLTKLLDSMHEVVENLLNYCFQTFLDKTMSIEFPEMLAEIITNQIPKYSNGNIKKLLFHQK

[4] = target: T4, Glucocorticoid receptor (Homo sapiens, UniProt P04150); test: Agonist activity at glucocorticoid receptor in HFF assessed as inhibition of IL1-induced IL-6 production after 18 to 24 hrs; type: functional
T4 sequence (P04150 whole entry): T3 sequence (whole entry)

[5] = target: T4, Glucocorticoid receptor; test: Displacement of tetramethylrhodamine-labeled Dexamethasone from human recombinant glucocorticoid receptor expressed in baculovirus infected insect cells by fluorescence polarization assay
[6] = target: T4, Glucocorticoid receptor; test: Transactivation activity of glucocorticoid receptor in HFF assessed as induction of aromatase activity by measuring beta-estradiol activity after 18 to 24 hrs by ELISA; conditions: read-out: EC50
[7] = tested on: Mus musculus; test: Antiarthritic activity in B10.R3 mouse collagen-induced arthritis model assessed as AUC of disease progression inhibition at 10 mg/kg, po qd for 5 weeks; type: functional; conditions: B10.R3, 840 h
How it was run: (§1)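 B10.RIII mice immunized with porcine type II collagen plus complete Freund's adjuvant were enrolled at the first signs of arthritis. They were dosed orally once daily for 5 weeks; vehicle was 30% Cremophor RH. All four paws were scored 1–4 (maximum 16 per animal). Disease-score AUCs from 10 mice per group were compared with vehicle by Mann–Whitney test.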

[8] = tested on: Mus musculus; test: Toxicity in B10.R3 mouse collagen-induced arthritis model assessed as change in body weight at 30 mg/kg, po qd for 5 weeks relative to control; type: organism-based; design: dose 30 mg/kg, route oral; conditions: in vivo, 840 h
[9] = species: Mus musculus; test: animal or person; conditions: B10.R3, po, 840 h, read-out: INH
[10] = tested on: Mus musculus; test: Toxicity in B10.R3 mouse collagen-induced arthritis model assessed as change in body fat level at 30 mg/kg, po qd for 5 weeks relative to control; type: organism-based; design: dose 30 mg/kg, route oral; conditions: in vivo, 840 h
How it was run: (§2)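 Arthritic B10.RIII CIA mice were dosed orally once daily for 5 weeks. At day 35 they were anesthetized with ketamine (50 mg/kg) and xylazine (15 mg/kg). Body fat was assessed by whole-body density scan. Serum triglycerides were measured by enzymatic kit (Wako L-Type TG-H) and free fatty acids by NEFA-C. Results are expressed as % change versus vehicle and compared by t-test.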

[11] = tested on: Mus musculus; test: Toxicity in B10.R3 mouse collagen-induced arthritis model assessed as change in serum triglyceride level at 30 mg/kg, po qd for 5 weeks relative to control; type: organism-based; design: dose 30 mg/kg, route oral; conditions: in vivo, 840 h; how it was run: as §2
[12] = tested on: Mus musculus; test: Toxicity in B10.R3 mouse collagen-induced arthritis model assessed as change in body weight at 3 mg/kg, po qd for 5 weeks relative to control; type: organism-based; design: dose 3 mg/kg, route oral; conditions: in vivo, 840 h
[13] = tested on: Mus musculus; test: Toxicity in B10.R3 mouse collagen-induced arthritis model assessed as change in serum free fatty acids level at 30 mg/kg, po qd for 5 weeks relative to control; type: organism-based; design: dose 30 mg/kg, route oral; conditions: in vivo, 840 h; how it was run: as §2
[14] = tested on: Mus musculus; test: Toxicity in B10.R3 mouse collagen-induced arthritis model assessed as change in body fat level at 3 mg/kg, po qd for 5 weeks relative to control; type: organism-based; design: dose 3 mg/kg, route oral; conditions: in vivo, 840 h; how it was run: as §2
[15] = tested on: Mus musculus; test: Toxicity in B10.R3 mouse collagen-induced arthritis model assessed as change in serum free fatty acids level at 3 mg/kg, po qd for 5 weeks relative to control; type: organism-based; design: dose 3 mg/kg, route oral; conditions: in vivo, 840 h; how it was run: as §2
[16] = tested on: Mus musculus; test: Antiinflammatory activity in mouse plasma assessed as inhibition of LPS-induced TNFalpha production at 10 mg/kg, po administered 1 hr before LPS challenge measured after 1 hr; type: functional
How it was run: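 Mice received compound orally in Cremophor RH 1 h before LPS challenge. Plasma TNF-α was measured 1 h after challenge. n = 8 per group; doses were 3 and 10 mg/kg.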

[17] = tested on: Mus musculus; test: Toxicity in B10.R3 mouse collagen-induced arthritis model assessed as change in serum triglyceride level at 3 mg/kg, po qd for 5 weeks relative to control; type: organism-based; design: dose 3 mg/kg, route oral; conditions: in vivo, 840 h; how it was run: as §2
[18] = tested on: Mus musculus; test: Toxicity in B10.R3 mouse collagen-induced arthritis model assessed as change in serum insulin level at 3 mg/kg, po qd for 5 weeks by ELISA relative to control; type: organism-based; design: dose 3 mg/kg, route oral; conditions: in vivo, 840 h
[19] = tested on: Mus musculus; test: Antiarthritic activity in B10.R3 mouse collagen-induced arthritis model assessed as AUC of disease progression inhibition at 30 mg/kg, po qd for 5 weeks; type: functional; conditions: B10.R3, 840 h; how it was run: as §1
[20] = tested on: Mus musculus; test: Toxicity in B10.R3 mouse collagen-induced arthritis model assessed as change in serum insulin level at 30 mg/kg, po qd for 5 weeks by ELISA relative to control; type: organism-based; design: dose 30 mg/kg, route oral; conditions: in vivo, 840 h

| SMILES | IC50 [1] [nM] | Activity [2] | Efficacy [3] [%] | IC50 [4] [nM] | IC50 [5] [nM] | EC50 [6] [nM] | inhibition in vivo at 10 mg/kg [7] [%] | Activity [8] [%] | inhibition in vivo at 3 mg/kg [9] [%] | Activity [10] [%] | Activity [11] [%] | Activity [12] [%] | Activity [13] [%] | Activity [14] [%] | Activity [15] [%] | inhibition in vivo at 10 mg/kg [16] [%] | Activity [17] [%] | Activity [18] [%] | inhibition in vivo at 30 mg/kg [19] [%] | Activity [20] [%] |
| --- | --- | --- | --- | --- | --- | --- | --- | --- | --- | --- | --- | --- | --- | --- | --- | --- | --- | --- | --- | --- |
| COc1ccc(F)cc1C(C)(C)CC(O)(Cc1cc2ccccc2[nH]1)C(F)(F)F (racemic) | 290 | inactive | 93 | 7 | 22 | 23 |  |  |  |  |  |  |  |  |  |  |  |  |  |  |
| C[C@]12C=CC(=O)C=C1CC[C@@H]1[C@@H]2[C@@H](O)C[C@@]2(C)[C@H]1CC[C@]2(O)C(=O)CO [PREDNISOLONE] |  |  |  |  |  |  | 62 | 9 | 42 | 70 | 55 | 1.1 | 25 | 36 | 8 | 84 | -11 | 37 | 80 | 190 |
